Tests used:
[1] = cited from earlier work
caspase-3 = assay: Active caspase-3 expression by flow cytometry; assay type: cell-based, human; conditions: Jurkat cells, 24 h, 4a at IC50 concentration
Procedure, shortened: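 Jurkat cells were seeded at 1 × 10^6 cells per well and left 12 h, then exposed to the test compound for 24 h. Cells were harvested, fixed in 70% ice-cold ethanol at −20 °C for 30 min, and washed twice with PBS. They were stained with FITC anti-active caspase-3 antibody for 60 min at room temperature in the dark, washed, resuspended in PBS and analysed by flow cytometry.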

Jurkat cells = assay: Annexin V-FITC/PI apoptosis assay by flow cytometry; assay type: cell-based, human; conditions: 24 h, 4a at IC50 concentration

Compound: CC(C)(C)C[C@@H]1N[C@@H](C(=O)N[C@H]2CC[C@H](O)CC2)[C@H](c2cccc(Cl)c2F)[C@]12C(=O)Nc1cc(Cl)ccc12 [MI-773]
- Stability in solution [1]: low stability in solution

Compound: CC[C@@]1(O)C(=O)OCc2c1cc1n(c2=O)Cc2cc3ccccc3nc2-1 [CPT, camptothecin]
- Active caspase-3 expression (M2, apoptotic cells) (caspase-3): > 54%
- Apoptotic dying cells (M2, Annexin-V-FITC fluorescence intensity) (Jurkat cells): 68%
- Cells in late stage apoptosis (Jurkat cells; Annexin V-FITC/PI): 14%
